We go through six molecules from ChEMBL document CHEMBL3044755, “5-Methyl-1,2,3-thiadiazoles synthesized via ugi reaction and their fungicidal and antiviral activities” (J Agric Food Chem, 2010).

The test system of series [1] is Cercospora beticola. In words: Fungicidal activity against Cercospora beticola at 50 ug/ml by growth inhibition method. Format: functional. Conditions: read-out: GI. In a few lines: (§1)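 Mycelial growth inhibition on potato dextrose agar. The panel covered Alternaria solani, Botrytis cinerea, Cercospora arachidicola, C. beticola, Colletotrichum lagenarium, Fusarium oxysporum, Gibberella zeae, Puccinia triticina, Phytophthora infestans, Physalospora piricola, Pellicularia sasakii and Rhizoctonia solani.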

Series [2] relates to Fusarium graminearum. The experiment in a line: Fungicidal activity against Fusarium graminearum at 50 ug/ml by growth inhibition method. Format: functional. Conditions: read-out: GI. In a few lines:
as §1

In series [3] the test system is Botrytis cinerea. In words: Fungicidal activity against Botryotinia fuckeliana at 50 ug/ml by growth inhibition method. The following applies: read-out: GI. Type of series: functional. In a few lines:
as §1

The test system of series [4] is Colletotrichum lagenaria. In words: Fungicidal activity against Colletotrichum lagenaria at 50 ug/ml by growth inhibition method. Format: functional. The following applies: read-out: GI. In a few lines:
as §1

Series [5] has as its system Phytophthora infestans. The experiment in a line: Fungicidal activity against Phytophthora infestans at 50 ug/ml by growth inhibition method. Type of series: functional. Conditions: read-out: GI. In a few lines: as §1
Series [6] deals with Botryosphaeria berengeriana. In words: Fungicidal activity against Botryosphaeria berengeriana at 50 ug/ml by growth inhibition method. Format: functional. Conditions: read-out: GI. In a few lines:
as §1

Series [7] has as its system Tobacco mosaic virus. In words: In vitro antiviral activity against Tobacco mosaic virus (TMV) infected tobacco leaves at 500 ug/ml. Type of series: functional.
Series [8] deals with Mycosphaerella arachidis. The experiment in a line: Fungicidal activity against Mycosphaerella arachidis at 50 ug/ml by growth inhibition method. Type of series: functional. Conditions: read-out: GI. In a few lines: as §1
For series [9], the system named is Alternaria solani. The experiment in a line: Fungicidal activity against Alternaria solani at 50 ug/ml by growth inhibition method. Conditions: read-out: GI. Format: functional. In a few lines: as §1
Series [10] concerns Fusarium oxysporum. In words: Fungicidal activity against Fusarium oxysporum at 50 ug/ml by growth inhibition method. Type of series: functional. Conditions: read-out: GI. In a few lines:
as §1

Series [11] has as its system Thanatephorus cucumeris. In words: Fungicidal activity against Thanatephorus cucumeris at 50 ug/ml by growth inhibition method. Type of series: functional. The following applies: read-out: GI. In a few lines: as §1
Series [12] concerns Tobacco mosaic virus. In words: In vitro antiviral activity against Tobacco mosaic virus (TMV) infected tobacco leaves at 200 ug/ml. Format: functional.
Series [13] has as its system Tobacco mosaic virus. The experiment in a line: In vitro antiviral activity against Tobacco mosaic virus (TMV) infected tobacco leaves at 100 ug/ml. Type of series: functional.
Series [14] deals with Nicotiana tabacum. The experiment in a line: Induction of systemic acquired resistance activity in TMV infected-Nicotiana tabacum (tobacco) leaves at 100 ug/ml. Format: functional. In a few lines: (§2)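 Tobacco/TMV system used for systemic acquired resistance induction. Inhibition ratio calculated from mean lesion numbers on inoculated leaves relative to corresponding control. Tiadinil and ribavirin run as controls.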

Series [15] concerns Tobacco mosaic virus. In words: In vivo antiviral activity against Tobacco mosaic virus (TMV) infected tobacco leaves assessed as inactivation effect at 100 ug/ml co-treated with virus for 30 min before inoculation onto leaves measured at 2-3 days after viral challenge. Type of series: functional. In a few lines: (§3)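 TMV (5.88 10-2 μg/mL) mixed with equal volume of compound solution for 30 min, then rubbed onto upper three leaves of six-leaf tobacco; solvent on lower three leaves as control. Lesions counted 2-3 days later, three repetitions. Inhibition (%) = (CK − A)/CK × 100 from mean lesion counts.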

For series [16], the system named is Nicotiana tabacum. The experiment in a line: Phytotoxicity against Nicotiana tabacum (tobacco) plant. Type of series: organism-based. The following applies: in vivo.
Series [17] relates to Tobacco mosaic virus. The experiment in a line: In vivo antiviral activity against Tobacco mosaic virus (TMV) infected tobacco leaves assessed as protective effect at 100 ug/ml treated 12 hr before viral inoculation measured at 2-3 days after viral challenge. Type of series: functional. In a few lines: (§4)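 Six-leaf tobacco; compound solution smeared over whole leaves, dried in greenhouse, then after 12 h TMV (5.88 10-2 μg/mL) rubbed onto upper three leaves, with solvent on lower three leaves as control. Local lesions counted 2-3 days post-inoculation, three repetitions. Inhibition (%) = (CK − A)/CK × 100 from mean lesion numbers.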

Series [18] has as its system Nicotiana tabacum. The experiment in a line: Induction of systemic acquired resistance activity in TMV infected-Nicotiana tabacum (tobacco) leaves at 50 ug/ml. Type of series: functional. In a few lines: as §2
In series [19] the test system is Tobacco mosaic virus. The experiment in a line: In vivo antiviral activity against Tobacco mosaic virus (TMV) infected tobacco leaves assessed as inactivation effect at 500 ug/ml co-treated with virus for 30 min before inoculation onto leaves measured at 2-3 days after viral challenge. Type of series: functional. In a few lines: as §3
Series [20] has as its system Tobacco mosaic virus. In words: In vivo antiviral activity against Tobacco mosaic virus (TMV) infected tobacco leaves assessed as protective effect at 500 ug/ml treated 12 hr before viral inoculation measured at 2-3 days after viral challenge. Type of series: functional. In a few lines:
as §4

With `Cc1ccc(N(C(=O)c2nnsc2C)C(C(=O)NC(C)C)c2ccc(C(F)(F)F)cc2)cc1Cl` (centres undefined), the inhibition of growth at 50 µg/mL in series [1] was 17%; in series [2], 67%; in series [3] it was 70%; in series [4] it was 7%; in series [5], 0%; in series [6], 11%. Besides, the inhibition of growth at 50 µg/mL in series [8] stood at 25%; in series [9], 35%; in [10] it was 12%; in [11], 56%. In series [7], this molecule had an inhibition at 500 µg/mL of 34%. In series [12], the inhibition at 200 µg/mL worked out at 32%.
For `Cc1ccc(N(C(=O)c2nnsc2C)C(C(=O)NC(C)C)c2ccccc2[N+](=O)[O-])cc1Cl` (centres undefined), the inhibition of growth at 50 µg/mL came out at 8% in [1]; 12% in [2]; 60% in [3]; 10% in [4]; 24% in series [5]; 39% in [6]. Also, the inhibition of growth at 50 µg/mL was 5% in [8], 26% in series [9], 14% in series [10] and 31% in [11]. In addition, in series [13], the inhibition at 100 µg/mL turned out to be 19%. Further, in series [7], the inhibition at 500 µg/mL is 59%.
Regarding `Cc1ccc(N(C(=O)c2nnsc2C)C(C(=O)NC(C)C)c2cccc(C(F)(F)F)c2)cc1Cl` (centres undefined), the inhibition of growth at 50 µg/mL in series [1] stood at 25%; in series [2] it was 50%; in series [3], 76%; in [4] it was 17%; in series [5] it was 0%; in series [6], 44%. Moreover, the inhibition of growth at 50 µg/mL is 13% in series [8], 37% in series [9], 14% in series [10] and 26% in series [11]. This molecule also registered an inhibition at 500 µg/mL in [7] of 41%. The inhibition at 200 µg/mL in series [12] was 17%.
On to `Cc1ccc(N(C(=O)c2nnsc2C)C(C(=O)NC(C)C)c2cccc([N+](=O)[O-])c2)cc1Cl` (centres undefined), for which the inhibition of growth at 50 µg/mL is 46% in series [1]; 33% in series [2]; 78% in series [3]; 10% in [4]; 26% in series [5]; 45% in series [6]. In addition, the inhibition of growth at 50 µg/mL in series [8] was found to be 9%; in series [9], 33%; in [10], 12%; in series [11], 52%. This molecule also came in with an inhibition at 100 µg/mL in series [13] of 28%. In addition, 500 µg/mL produced 34% inhibition in series [7].
As for `NC(=O)c1ncn([C@@H]2O[C@H](CO)[C@@H](O)[C@H]2O)n1` [RIBAVIRIN], the Activity in series [14] is reported as 28%; in series [15], 46%; in [16], “Non-toxic”; in [17] it was 30%; in series [18] it was 31%; in [19], 59%. For the same molecule, the Activity in series [20] amounted to 59%. Further, the inhibition at 100 µg/mL in series [13] came out at 20%. This molecule also returned an inhibition at 500 µg/mL in series [7] of 32%.
For `Cc1ccc(N(C(=O)c2nnsc2C)C(C(=O)NC(C)C)c2ccccc2C(F)(F)F)cc1Cl` (centres undefined), the inhibition of growth at 50 µg/mL is 23% in series [1]; 24% in series [2]; 70% in series [3]; 17% in [4]; 13% in [5]; 43% in series [6]. For the same molecule, the inhibition of growth at 50 µg/mL in series [8] turned out to be 18%; in [9], 36%; in [10], 10%; in [11] it was 57%. This molecule also came in with an inhibition at 500 µg/mL in series [7] of 16%. Moreover, in series [12], the inhibition at 200 µg/mL worked out at 29%.
